The source made the active and inactive calls. The rule behind the calls is not given here.

One may read the IC50 as the concentration that inhibits the measured activity by half. A higher IC50 goes with lower potency.

Experiment [1] deals with T1, Tyrosine-protein phosphatase non-receptor type 1 (Homo sapiens, UniProt P18031).
T1 sequence (P18031 whole entry): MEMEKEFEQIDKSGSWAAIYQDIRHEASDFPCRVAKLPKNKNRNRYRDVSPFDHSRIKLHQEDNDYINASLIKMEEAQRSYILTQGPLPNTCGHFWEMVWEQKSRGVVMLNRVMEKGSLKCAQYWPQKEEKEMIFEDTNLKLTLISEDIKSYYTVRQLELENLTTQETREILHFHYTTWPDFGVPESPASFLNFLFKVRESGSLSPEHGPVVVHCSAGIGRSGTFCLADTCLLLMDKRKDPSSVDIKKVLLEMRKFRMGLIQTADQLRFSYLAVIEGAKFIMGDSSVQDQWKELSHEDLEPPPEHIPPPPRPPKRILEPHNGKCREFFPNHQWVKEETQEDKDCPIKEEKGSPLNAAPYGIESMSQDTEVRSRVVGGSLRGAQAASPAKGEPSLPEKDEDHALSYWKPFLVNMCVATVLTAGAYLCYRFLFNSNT
Put plainly: Inhibition of GST-tagged PTP1B (unknown origin) using pNPP as substrate measured for 2 mins by colorimetric analysis.

Experiment [2] concerns the target T2, Tyrosine-protein phosphatase non-receptor type 1 (Homo sapiens) (UniProt P18031).
T2 sequence (whole entry): T1 sequence (P18031 whole entry)
Put plainly: Inhibition of PTP1B (unknown origin) expressed in CHO cells over-expressing human IR assessed as increase in insulin-mediated IR-beta phosphorylation preincubated for 2 hrs followed by insulin challenge for 10 mins by Western blotting analysis. It is filed as cell-based. The gist of the method:
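CHO cells overexpressing human IR, grown in Ham's F-12 with 10% FBS at 37 °C, 5% CO2. Cells were serum-starved 2 h, then exposed to compound for 2 h (0.2% DMSO vehicle; 1 mM sodium orthovanadate as positive control). They were then stimulated with 10 nM insulin for 10 min. Lysates were run on 8% SDS-PAGE and immunoblotted with anti-pTyr, using β-actin as the loading control.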

The species named for experiment [3] is Homo sapiens. The experiment is described as follows: Selectivity ratio of IC50 for TCPTP (unknown origin) to IC50 for GST-tagged PTP1B (unknown origin).
Experiment [4] deals with T3, M-phase inducer phosphatase 2 (Homo sapiens, UniProt P30305).
T3 sequence (P30305 whole entry): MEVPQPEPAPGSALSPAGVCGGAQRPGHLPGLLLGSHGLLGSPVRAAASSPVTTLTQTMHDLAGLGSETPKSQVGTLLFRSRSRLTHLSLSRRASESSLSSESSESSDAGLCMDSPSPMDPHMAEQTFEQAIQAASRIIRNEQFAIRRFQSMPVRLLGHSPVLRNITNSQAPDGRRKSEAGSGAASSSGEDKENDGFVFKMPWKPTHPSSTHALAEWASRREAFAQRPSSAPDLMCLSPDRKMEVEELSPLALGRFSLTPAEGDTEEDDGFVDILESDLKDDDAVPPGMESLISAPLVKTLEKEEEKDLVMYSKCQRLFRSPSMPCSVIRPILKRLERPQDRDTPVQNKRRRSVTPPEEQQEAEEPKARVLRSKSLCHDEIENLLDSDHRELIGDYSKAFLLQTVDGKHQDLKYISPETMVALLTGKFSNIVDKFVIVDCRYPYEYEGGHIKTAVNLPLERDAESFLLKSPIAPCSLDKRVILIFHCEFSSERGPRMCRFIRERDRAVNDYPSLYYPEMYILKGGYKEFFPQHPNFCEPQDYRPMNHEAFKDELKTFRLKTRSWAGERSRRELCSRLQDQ
Put plainly: Inhibition of CDC25B (unknown origin).

In experiment [5] the target is T4, Tyrosine-protein phosphatase non-receptor type 2 (Homo sapiens, UniProt P17706).
T4 sequence (P17706 whole entry): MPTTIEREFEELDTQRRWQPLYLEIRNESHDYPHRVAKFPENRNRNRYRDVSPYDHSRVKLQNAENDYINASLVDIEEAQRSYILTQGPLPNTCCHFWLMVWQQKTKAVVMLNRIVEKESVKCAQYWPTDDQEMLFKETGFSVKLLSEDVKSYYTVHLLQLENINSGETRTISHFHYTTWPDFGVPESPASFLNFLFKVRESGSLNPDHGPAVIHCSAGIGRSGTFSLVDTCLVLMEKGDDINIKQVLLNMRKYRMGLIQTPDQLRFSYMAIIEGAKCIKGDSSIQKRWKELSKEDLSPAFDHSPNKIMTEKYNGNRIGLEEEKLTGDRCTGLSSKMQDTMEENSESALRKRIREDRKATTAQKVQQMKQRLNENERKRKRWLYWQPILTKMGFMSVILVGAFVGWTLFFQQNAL
Put plainly: Inhibition of TCPTP (unknown origin).

Experiment [6] has as its target Receptor-type tyrosine-protein phosphatase F (Homo sapiens, UniProt P10586). Put plainly: Inhibition of LAR (unknown origin).
Experiment [7] has as its target T5, Tyrosine-protein phosphatase non-receptor type 11 (Homo sapiens, UniProt Q06124).
T5 sequence (Q06124 whole entry): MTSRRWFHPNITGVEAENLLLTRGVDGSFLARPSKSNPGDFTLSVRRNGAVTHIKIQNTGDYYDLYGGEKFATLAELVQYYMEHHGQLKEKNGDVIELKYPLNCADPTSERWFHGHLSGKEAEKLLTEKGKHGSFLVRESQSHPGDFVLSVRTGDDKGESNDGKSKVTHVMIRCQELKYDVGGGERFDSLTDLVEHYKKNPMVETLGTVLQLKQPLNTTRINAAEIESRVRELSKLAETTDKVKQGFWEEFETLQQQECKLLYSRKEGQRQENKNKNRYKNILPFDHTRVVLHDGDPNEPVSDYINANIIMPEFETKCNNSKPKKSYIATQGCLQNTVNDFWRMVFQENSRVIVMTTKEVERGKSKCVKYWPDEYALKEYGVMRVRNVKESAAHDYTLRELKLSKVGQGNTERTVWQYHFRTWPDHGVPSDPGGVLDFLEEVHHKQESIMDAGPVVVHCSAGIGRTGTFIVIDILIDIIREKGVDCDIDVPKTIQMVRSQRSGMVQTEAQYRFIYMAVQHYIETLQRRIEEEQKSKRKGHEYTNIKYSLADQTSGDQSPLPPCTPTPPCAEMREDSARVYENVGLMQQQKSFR
The experiment is described as follows: Inhibition of SHP-2 (unknown origin).

Experiment [8] has as its target Tyrosine-protein phosphatase non-receptor type 6 (Homo sapiens, UniProt P29350). Put plainly: Inhibition of SHP-1 (unknown origin).
Experiment [9] has as its target T2, Tyrosine-protein phosphatase non-receptor type 1 (Homo sapiens). The note with it: CHO, 1.25 to 10 uM.

Receptor-type tyrosine-protein phosphatase F, sequence (P10586 whole entry): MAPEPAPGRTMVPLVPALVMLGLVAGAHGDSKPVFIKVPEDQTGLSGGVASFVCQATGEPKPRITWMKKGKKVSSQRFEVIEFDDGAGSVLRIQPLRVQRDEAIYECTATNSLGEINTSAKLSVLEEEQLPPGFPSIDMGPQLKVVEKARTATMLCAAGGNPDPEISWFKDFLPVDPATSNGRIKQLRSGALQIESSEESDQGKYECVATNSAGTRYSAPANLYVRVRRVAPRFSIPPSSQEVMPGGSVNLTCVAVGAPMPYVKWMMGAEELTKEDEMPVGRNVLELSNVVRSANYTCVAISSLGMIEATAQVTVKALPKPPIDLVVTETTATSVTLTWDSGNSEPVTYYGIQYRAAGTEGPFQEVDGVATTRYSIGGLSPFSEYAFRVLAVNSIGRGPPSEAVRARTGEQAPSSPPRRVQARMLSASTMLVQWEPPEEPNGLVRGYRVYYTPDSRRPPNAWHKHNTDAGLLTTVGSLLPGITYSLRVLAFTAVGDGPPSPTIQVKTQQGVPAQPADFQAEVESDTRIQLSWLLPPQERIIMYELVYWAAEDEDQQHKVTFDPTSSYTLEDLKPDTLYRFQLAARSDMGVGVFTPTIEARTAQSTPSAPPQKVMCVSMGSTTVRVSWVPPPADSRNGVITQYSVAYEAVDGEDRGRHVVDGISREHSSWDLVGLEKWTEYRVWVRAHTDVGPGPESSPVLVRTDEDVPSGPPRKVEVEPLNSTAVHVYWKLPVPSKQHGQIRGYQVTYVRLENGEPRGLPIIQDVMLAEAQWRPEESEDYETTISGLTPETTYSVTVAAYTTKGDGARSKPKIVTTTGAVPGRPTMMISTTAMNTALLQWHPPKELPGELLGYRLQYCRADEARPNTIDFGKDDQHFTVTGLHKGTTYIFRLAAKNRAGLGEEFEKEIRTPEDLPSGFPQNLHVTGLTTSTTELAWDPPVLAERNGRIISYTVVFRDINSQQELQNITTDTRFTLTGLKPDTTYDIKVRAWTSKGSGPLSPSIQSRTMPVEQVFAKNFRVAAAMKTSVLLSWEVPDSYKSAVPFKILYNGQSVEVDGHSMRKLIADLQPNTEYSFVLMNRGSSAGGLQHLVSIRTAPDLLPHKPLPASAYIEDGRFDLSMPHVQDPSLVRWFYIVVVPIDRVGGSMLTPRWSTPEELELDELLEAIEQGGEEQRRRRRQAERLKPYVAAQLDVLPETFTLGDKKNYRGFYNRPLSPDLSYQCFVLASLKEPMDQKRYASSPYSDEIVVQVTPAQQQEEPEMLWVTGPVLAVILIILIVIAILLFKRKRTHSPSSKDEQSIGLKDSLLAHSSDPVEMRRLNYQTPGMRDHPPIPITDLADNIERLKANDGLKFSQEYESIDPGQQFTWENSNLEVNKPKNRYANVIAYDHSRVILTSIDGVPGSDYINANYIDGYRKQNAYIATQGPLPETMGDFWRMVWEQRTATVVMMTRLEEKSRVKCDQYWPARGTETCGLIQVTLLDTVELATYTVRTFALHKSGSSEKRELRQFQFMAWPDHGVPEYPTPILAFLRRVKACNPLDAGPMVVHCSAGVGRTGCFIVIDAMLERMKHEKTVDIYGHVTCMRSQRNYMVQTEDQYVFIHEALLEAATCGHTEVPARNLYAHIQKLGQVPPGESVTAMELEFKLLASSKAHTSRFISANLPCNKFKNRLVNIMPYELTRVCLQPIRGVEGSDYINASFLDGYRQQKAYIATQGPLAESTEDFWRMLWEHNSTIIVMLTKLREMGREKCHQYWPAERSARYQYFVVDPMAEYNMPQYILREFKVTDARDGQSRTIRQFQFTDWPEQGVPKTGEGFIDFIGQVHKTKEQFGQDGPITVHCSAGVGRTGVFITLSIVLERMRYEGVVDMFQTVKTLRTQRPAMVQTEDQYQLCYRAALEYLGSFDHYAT
Tyrosine-protein phosphatase non-receptor type 6, sequence (P29350 whole entry): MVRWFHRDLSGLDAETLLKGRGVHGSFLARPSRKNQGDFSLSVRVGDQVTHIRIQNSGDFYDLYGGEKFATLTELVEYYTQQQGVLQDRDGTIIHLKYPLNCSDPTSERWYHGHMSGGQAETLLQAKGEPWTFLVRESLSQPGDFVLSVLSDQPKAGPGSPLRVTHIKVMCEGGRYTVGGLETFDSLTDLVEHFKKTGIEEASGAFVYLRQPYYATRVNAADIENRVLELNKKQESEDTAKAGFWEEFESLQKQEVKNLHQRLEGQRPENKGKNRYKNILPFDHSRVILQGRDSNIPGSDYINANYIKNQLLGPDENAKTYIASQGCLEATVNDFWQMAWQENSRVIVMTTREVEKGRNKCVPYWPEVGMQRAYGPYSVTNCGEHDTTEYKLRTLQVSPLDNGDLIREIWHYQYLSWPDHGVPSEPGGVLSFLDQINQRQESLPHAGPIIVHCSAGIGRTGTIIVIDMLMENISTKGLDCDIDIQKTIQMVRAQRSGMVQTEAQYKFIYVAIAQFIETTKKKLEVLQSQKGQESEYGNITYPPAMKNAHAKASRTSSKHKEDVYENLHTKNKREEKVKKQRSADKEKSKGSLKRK

In the case of `O=C(CCc1c[nH]c2ccccc12)N[C@@H](Cc1ccc(OCc2ccccc2)cc1)c1nc(C(=O)Nc2ccc(C(=O)O)cc2)c(-c2ccccc2)s1`, the IC50 in experiment [1] stood at 2.28 µM.

In turn, `C/C(=C/C(C)=C/c1csc([C@H](Cc2ccc(OCc3ccccc3)cc2)NC(=O)C2CCCCC2)n1)C(=O)O` had an IC50 in experiment [1] of 14.7 µM. In experiment [2], the inhibition entry was “inactive”.

As to `CCOC(=O)/C(C)=C\C(C)=C\c1nc([C@H](Cc2ccc(OCc3ccccc3)cc2)NC(=O)C2CCCCC2)sc1-c1ccccc1`, in [1], half-maximal inhibition (IC50) was put at 8.44 µM. For the same compound, in experiment [2], the inhibition entry was “inactive”.

Turning to `COC(=O)c1ccccc1NC(=O)c1csc([C@H](Cc2ccc(OCc3ccccc3)cc2)NC(=O)C2CCCCC2)n1`, the IC50 in experiment [1] came out at 8.79 µM. In other words, the single-digit micromolar range.

Compound `O=C(CCc1c[nH]c2ccccc12)N[C@@H](Cc1ccc(OCc2ccccc2)cc1)c1nc(C(=O)Nc2ccc(F)c(C(=O)O)c2)c(-c2ccccc2)s1` yielded an IC50 in experiment [1] of 1.62 µM. Compared with the last compound, the IC50 is about 5.4-fold lower.

On to `O=C(O)c1ccc(NC(=O)c2csc([C@H](Cc3ccc(OCc4ccccc4)cc3)NC(=O)C3CCCCC3)n2)cc1`, for which, in [1], the half-maximal inhibitory concentration (IC50) was found to be 4.88 µM.

For the compound `O=C(CCc1c[nH]c2ccccc12)N[C@@H](Cc1ccc(OCc2ccccc2)cc1)c1nc(C(=O)Nc2cc(Cl)ccc2C(=O)O)c(-c2ccccc2)s1`, it took 0.71 µM to reach half-maximal inhibition in [1] (IC50).

In the case of `O=C(CCc1c[nH]c2ccccc12)N[C@@H](Cc1ccc(OCc2ccccc2)cc1)c1nc(C(=O)Nc2cccc(F)c2C(=O)O)c(-c2ccccc2)s1`, in experiment [1], the midpoint of inhibition, the IC50, lay at 4.18 µM.

As for `CCOC(=O)/C(C)=C\C(C)=C\c1nc([C@H](Cc2ccc(OCc3ccccc3)cc2)NC(=O)C2CCCCC2)sc1C`, the half-maximal inhibitory concentration (IC50) in experiment [1] is 13.5 µM. In experiment [2], the inhibition result was “inactive”.

With `O=C(CCc1c[nH]c2ccccc12)N[C@@H](Cc1ccc(OCc2ccccc2)cc1)c1nc(C(=O)Nc2cccc(C(=O)O)c2)c(-c2ccccc2)s1`, in [3], the Ratio IC50 stood at 3.3. Besides, the IC50 is 7.37 µM in experiment [4]; 3.38 µM in [5]; 1.01 µM in experiment [1]; more than 20 µM in experiment [6]; 5.3 µM in experiment [7]; 7.53 µM in [8]. In addition, in experiment [2], the inhibition entry was “Dose-dependent effect”.

Consider `O=C(O)c1cccc(NC(=O)c2nc([C@H](Cc3ccc(OCc4ccccc4)cc3)NC(=O)C3CCCCC3)sc2-c2ccccc2)c1`, for which, in [3], the Ratio IC50 was 3.4. The IC50 in experiment [4] is 2.51 µM; in [5], 3.97 µM; in experiment [1], 1.17 µM; in experiment [6], more than 20 µM; in [7] it was 11.7 µM; in experiment [8], 6.93 µM.

Take `COC(=O)c1cccc(NC(=O)c2nc([C@H](Cc3ccc(OCc4ccccc4)cc3)NC(=O)CCc3c[nH]c4ccccc34)sc2-c2ccccc2)c1`: half-maximal inhibition in [1] (IC50) was put at 2.68 µM.

Regarding `COC(=O)c1cccc(NC(=O)c2csc([C@H](Cc3ccc(OCc4ccccc4)cc3)NC(=O)C3CCCCC3)n2)c1`, in experiment [1], the IC50 turned out to be 10.6 µM.

In the case of `O=C(O)c1cccc(NC(=O)c2csc([C@H](Cc3ccc(OCc4ccccc4)cc3)NC(=O)C3CCCCC3)n2)c1`, in experiment [1], inhibition was half-maximal at 6 µM (IC50).

In [1], `O=C(Nc1ccccc1C(=O)O)c1csc([C@H](Cc2ccc(OCc3ccccc3)cc2)NC(=O)C2CCCCC2)n1` gave an IC50 of 8.12 µM.

Consider `O=C(CCc1c[nH]c2ccccc12)N[C@@H](Cc1ccc(OCc2ccccc2)cc1)c1nc(C(=O)Nc2ccc(Cl)c(C(=O)O)c2)c(-c2ccccc2)s1`, for which the Ratio IC50 in experiment [3] turned out to be 2.4. Besides, the IC50 is 4.94 µM in [4]; 3.36 µM in experiment [5]; 1.42 µM in [1]; more than 20 µM in [6]; 6.79 µM in [7]; 8.79 µM in [8].

In the case of `O=C(CCc1c[nH]c2ccccc12)N[C@@H](Cc1ccc(OCc2ccccc2)cc1)c1nc(C(=O)Nc2ccc(C(=O)O)cc2F)c(-c2ccccc2)s1`, the IC50 in [1] turned out to be 0.77 µM.

In the case of `O=C(CCc1c[nH]c2ccccc12)N[C@@H](Cc1ccc(OCc2ccccc2)cc1)c1nc(C(=O)Nc2ccc(C(=O)O)c(F)c2)c(-c2ccccc2)s1`, the IC50 in experiment [1] was 2.56 µM.

On to `C/C(=C/C(C)=C/c1nc([C@H](Cc2ccc(OCc3ccccc3)cc2)NC(=O)C2CCCCC2)sc1-c1ccccc1)C(=O)O`, for which, in [1], the IC50 was 10.9 µM. Further, in [9], the inhibition entry was “Active”.

In turn, `COC(=O)c1ccc(NC(=O)c2csc([C@H](Cc3ccc(OCc4ccccc4)cc3)NC(=O)C3CCCCC3)n2)cc1` returned an IC50 in [1] of 4.42 µM. That is a single-digit micromolar value.

`CCOC(=O)/C(C)=C\C(C)=C\c1csc([C@H](Cc2ccc(OCc3ccccc3)cc2)NC(=O)C2CCCCC2)n1`: in [2], the inhibition entry is “inactive”.

On to `COC(=O)c1cccc(NC(=O)c2nc([C@H](Cc3ccc(OCc4ccccc4)cc3)NC(=O)C3CCCCC3)sc2-c2ccccc2)c1`, for which 3.79 µM corresponded to half-maximal inhibition in [1] (IC50).

Compound `CCOC(=O)/C(C)=C\C(C)=C\c1nc([C@H](Cc2ccc(OCc3ccccc3)cc2)NC(=O)C2CCCCC2)sc1CC(C)C` gave a half-inhibitory concentration (IC50) in [1] of 9.54 µM. The inhibition entry in [2] is “inactive”.

`O=C(CCc1c[nH]c2ccccc12)N[C@@H](Cc1ccc(OCc2ccccc2)cc1)c1nc(C(=O)Nc2ccc(F)cc2C(=O)O)c(-c2ccccc2)s1` showed an IC50 in experiment [1] of 2.82 µM. This lies in the single-digit micromolar range.

With `O=C(CCc1c[nH]c2ccccc12)N[C@@H](Cc1ccc(OCc2ccccc2)cc1)c1nc(C(=O)Nc2cc(C(=O)O)ccc2F)c(-c2ccccc2)s1`, the Ratio IC50 in [3] turned out to be 3.6. Moreover, the IC50 in experiment [4] is 9.74 µM; in experiment [5], 3.98 µM; in [1], 1.12 µM; in experiment [6], more than 20 µM; in experiment [7], 10.1 µM; in [8] it was 10.6 µM.

With `O=C(CCc1c[nH]c2ccccc12)N[C@@H](Cc1ccc(OCc2ccccc2)cc1)c1nc(C(=O)Nc2cc(Br)ccc2C(=O)O)c(-c2ccccc2)s1`, in experiment [1], the IC50 was 1.18 µM.

Compound `O=C(CCc1c[nH]c2ccccc12)N[C@@H](Cc1ccc(OCc2ccccc2)cc1)c1nc(C(=O)Nc2ccccc2C(=O)O)c(-c2ccccc2)s1` gave an IC50 in [1] of 5.56 µM.

The values are drawn from ChEMBL document CHEMBL2434820, “Design, synthesis, and biological evaluation of novel 2-ethyl-5-phenylthiazole-4-carboxamide derivatives as protein tyrosine phosphatase 1B inhibitors with improved cellular efficacy” (Eur J Med Chem, 2013).
